# NPY Y2 blocker = NPY-Y2 (human) receptor antagonism. 140,000 compounds, 0.99% hits. inhibition, % at 2.7 µM. P49146. NPY-Y2 expressing cells, antagonist mode; in the data active means inhibition above about 17%;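 further: 0% = vehicle with agonist challenge and 100% = reference antagonist with challenge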
# NPY-Y2 PAM-ag = potentiates or activates human NPY-Y2 receptor | activation, % at 3.6 µM | AID 1359 | cells expressing NPY-Y2, potentiator/agonist read-out | 220,000 compounds, 0.45% hits; in the data active means activation above about 27%;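 further: cells stimulated with NPY near EC25 plus isoproterenol at EC100; 0% = vehicle plus submaximal agonist and 100% = vehicle plus saturating agonist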
# NPY Y1 blocker = blocks the human neuropeptide Y Y1 receptor; 200,000 compounds, 1% hits; inhibition, % at 3.6 µM; P25929; HEK293-CNG Y1 cells, membrane potential fluorescence; NPY at EC95, then isoproterenol;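 active means inhibition above the campaign mean inhibition of all tested compounds plus 3 SD, cut at about 20% in these data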;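 further: 0% = DMSO wells given NPY plus isoproterenol and 100% = isoproterenol alone without NPY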
# Target sequence (P25929 whole entry, looked up): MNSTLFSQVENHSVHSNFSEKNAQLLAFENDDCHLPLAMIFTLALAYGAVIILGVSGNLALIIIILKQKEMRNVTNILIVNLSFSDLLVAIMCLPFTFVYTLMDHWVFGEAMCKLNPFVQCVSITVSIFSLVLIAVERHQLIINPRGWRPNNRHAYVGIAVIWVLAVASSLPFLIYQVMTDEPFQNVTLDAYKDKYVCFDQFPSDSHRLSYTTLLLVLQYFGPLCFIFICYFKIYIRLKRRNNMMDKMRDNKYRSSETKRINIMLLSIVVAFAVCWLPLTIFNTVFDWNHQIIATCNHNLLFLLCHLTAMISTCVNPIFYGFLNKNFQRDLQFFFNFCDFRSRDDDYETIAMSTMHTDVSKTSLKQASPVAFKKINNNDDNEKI
#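 Material: HEK293 cells with Y1 receptor plus CNG channel; times: compound incubation 1 h at room temperature, readout 45 min post-stimulation; signal: fluorescence, membrane potential probe; read-out basis: fluorescence ratio normalized to % inhibition between controls; benchmarks: full-block control isoproterenol-only wells, zero-block control NPY plus isoproterenol wells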
# NPY1 pot ag = potentiates or activates human NPY-Y1 receptor | NPY-Y1 expressing cells, potentiator/agonist activation | activation, % at 3.6 µM | 220,000 compounds, 0.37% hits | P25929; in the data active means activation above about 33%, passing the limit was not always enough;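 further: cells stimulated with NPY at EC10 then isoproterenol at EC100; 0% = low agonist plus stimulus and 100% = saturating agonist plus stimulus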
# NPY-Y1 pot conf = human NPY-Y1 potentiation or agonism, confirmation; cell-based NPY-Y1 potentiator/agonist assay; shares compounds with NPY1 pot ag; AID 1546; activation, % at 3.6 µM; 280 compounds, 20% hits; in the data active means activation above about 45%;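 further: cells challenged with NPY at its EC10 plus isoproterenol stimulus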
# NPY-Y2 counter = NPY-Y2 potentiation or agonism as NPY-Y1 counter-screen | shares compounds with NPY1 pot ag | HEK293-CNG cells, membrane-potential fluorescence (FLIPR), 1536-well | activation, % at 3.6 µM | 280 compounds, 20% hits | AID 1649; in the data active means activation above about 33%
# NPY-Y1 ag = human NPY-Y1 agonism as potentiator counter-screen | shares compounds with NPY1 pot ag | HEK293 Y1-CNGC, membrane potential fluorescence, agonist mode | activation, % at 3.6 µM | 280 compounds, 50% hits | AID 1697;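 active means percent activation above the mean of DMSO-only control wells plus 3 SD of those wells, cut at about 18% in these data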;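 further: cells challenged with isoproterenol plus Ro 20-1724 with no NPY in test wells; Y1 agonism lowers isoproterenol-driven cAMP and reduces probe fluorescence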
# NPY-Y2 ag = activates human NPY-Y2, counter-screen for NPY-Y1 hits; shares compounds with NPY1 pot ag; HEK293 Y2-CNGC, membrane potential fluorescence, agonist mode; activation, % at 3.6 µM; 280 compounds, 67% hits;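 active means activation above the solvent-only control wells' mean plus 3 SD, cut at about 11% in these data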;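 further: 0% = DMSO with isoproterenol and 100% = 40 nM NPY maximal response; agonism lowers cAMP so well fluorescence drops in active wells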
# CNGC inh 2 = blocks cyclic nucleotide gated channel in NPY-Y1 counter-screen | shares compounds with NPY1 pot ag | HEK293-CNG parental, isoproterenol cAMP, membrane potential fluorescence | inhibition, % at 3.6 µM | 280 compounds, 42% hits | AID 1704;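 active means inhibition above the mean of stimulated solvent-only control wells plus 3 SD, cut at about 22% in these data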;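 further: 0% = isoproterenol-stimulated DMSO wells and 100% = unstimulated DMSO wells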
# An asterisk follows results filed as active; . = no result shown. Sampled rows, rich in hits. Any-hit rate of the full collection: about 1.9%.
SMILES,NPY Y2 blocker,NPY-Y2 PAM-ag,NPY Y1 blocker,NPY1 pot ag,NPY-Y1 pot conf,NPY-Y2 counter,NPY-Y1 ag,NPY-Y2 ag,CNGC inh 2
COC(=O)c1ccc(/C=N/Nc2nc(N3CCCCC3)nc(N3CCCCC3)n2)cc1,.,-13,4,72*,-21,-15,-27,-16,-13
CC(=O)c1c(C)nc(-c2ccc(Cl)cc2)nc1N,.,-10,-2,88*,4,-2,-12,-8,-6
O=C(Nc1ccccc1)Nc1cc(OCC(F)(F)F)cc(OCC(F)(F)F)c1,-2,24,-4,46*,36,30,11,25*,25*
CCC(=O)Nc1c2c(nn1-c1ccc(F)cc1)CS(=O)C2 (stereo not given),2,-7,2,9,.,.,.,.,.
CCOc1ccc(C(=O)Nc2ccc(N3CCN(C)CC3)cc2)cc1Br,1,26,0,37*,28,19,23*,22*,26*
CC(=O)Oc1cc2c3c(c1)/C(=C1/SC(=S)NC1=O)C(=O)N3C(C)(C)C=C2C,.,23,.,51*,42,40*,37*,43*,40*
COC(=O)CC1(C(=O)OC)Oc2ccc(Br)cc2C(=O)N1c1cc(Cl)c(Cl)cc1Cl (stereo not given),.,18,.,49*,22,5,10,7,20
O=C(NNC(=O)C1CCN(c2ncccn2)CC1)c1ccncc1,.,8,3,21,.,.,.,.,.
Cc1ccccc1-n1nc(C(=O)c2cccs2)cc(-c2nc3ccccc3[nH]2)c1=N,-2,26,-6,48*,73*,65*,62*,66*,62*
O=C(O)c1cc(-c2ccccc2)n(-c2ccc(Cl)cc2)n1,.,-3,3,-19,.,.,.,.,.
O=C(Cn1c(C(=O)N2CCc3ccccc3C2)cc2sccc21)c1ccccc1,7,4,4,-3,.,.,.,.,.
Cn1nc(C(F)(F)F)c(-c2ccc(F)cc2)c1NC(=O)Nc1ccc(F)cc1,.,38,.,48*,59*,45*,58*,52*,49*
c1ccc2c(c1)oc1c(Nc3ccc4c(c3)OCO4)ncnc12,5,-11,4,-11,.,.,.,.,.
Cc1ccc(-c2nnn(CC(=O)N(c3ccc4c(c3)OCCO4)C(C(=O)NCC3CCCO3)c3ccc(F)cc3)n2)o1 (stereo not given),.,8,-5,15,.,.,.,.,.
O=C1C2C3c4ccccc4C(Br)(c4ccccc43)C2C(=O)N1c1ccccc1O (stereo not given),-1,21,-3,38*,33,22,26*,15*,32*
COc1cccc(/C=N/Nc2snc(SC)c2C#N)c1O,1,8,-1,50*,-5,4,-2,18*,6
O=C(NCCCCc1ccccc1)c1ccccc1Cl,.,-3,0,9,.,.,.,.,.
CCOC(=O)c1c(-c2ccc(C)o2)csc1NC(=O)CN1CCOCC1,6,-9,4,5,.,.,.,.,.
O=C(CC1NCCc2ccccc21)Nc1ccc(Cl)cc1 (stereo not given),.,-12,1,56*,-8,-5,-17,-10,-2
COCCCNC(=O)c1c(N)n(/N=C/c2cccnc2)c2nc3ccccc3nc12,4,21,3,23,.,.,.,.,.
COc1ccc(Nc2ccc(C(N)=O)cc2[N+](=O)[O-])cc1,.,6,5,9,.,.,.,.,.
Cc1[nH]c2ccccc2c1N=Nc1ccc(F)cc1,.,19,-7,39*,40,28,33*,30*,26*
COC(=O)C(C)(C)ONC(=O)Nc1ccccc1Cl,.,18,-3,19,.,.,.,.,.
O=C1CCC2S/C(=C/Nc3ccc(C(F)(F)F)cc3)C(=O)N12 (stereo not given),.,18,-4,39*,35,18,22*,25*,30*
Cc1ccc(S(=O)(=O)N(C)CC(=O)Nc2nc3ccccc3s2)cc1,3,12,-3,-26,.,.,.,.,.
SMILES,NPY Y2 blocker,NPY-Y2 PAM-ag,NPY Y1 blocker,NPY1 pot ag,NPY-Y1 pot conf,NPY-Y2 counter,NPY-Y1 ag,NPY-Y2 ag,CNGC inh 2
CCOC(=O)c1cnc(-n2nc(C)cc2C)nc1NC,1,-8,10,-19,.,.,.,.,.
COc1ccccc1-n1c(C)nnc1SCC(N)=O,0,1,0,43*,1,4,-4,1,-5
Cc1cc(C)nc(NC(=O)CSc2nc3ccccc3s2)n1,2,-1,2,-23,.,.,.,.,.
O=C(C[n+]1cc(-c2ccccc2)n2c1CCC2)OCc1ccccc1,6,1,4,2,.,.,.,.,.
CC(C)(C)n1cnnc1Sc1ncccc1[N+](=O)[O-],.,5,.,21,.,.,.,.,.
CC(C)N(C(=O)c1sc2cc([N+](=O)[O-])ccc2c1Cl)C(C)C,4,23,1,85*,9,7,-2,18*,6
CCC/C(O)=C1\C(=O)CCCC1=NCCc1c(C)[nH]c2ccc(OC)cc12,.,19,1,12,.,.,.,.,.
Cc1nc2cc(NCc3ccccc3O)ccc2n1Cc1ccccc1,.,6,-4,21,.,.,.,.,.
CS/C(Nc1cc(Cl)ccc1Cl)=C(/C#N)C(=O)c1ccco1,.,6,.,51*,17,7,12,16*,7
COc1cc(OC)cc(C(=O)Nc2ccc(NC(=O)c3ccco3)c(Cl)c2)c1,.,-21,6,67*,-16,-10,-10,9,-5
COc1cc(=O)n(C)c2ccccc12,2,0,3,50*,-7,-4,-7,9,9
CCOc1ncccc1C(=O)N1CCN(c2cc(Cl)ccc2C)CC1,.,-7,7,3,.,.,.,.,.
O=C1/C(=C/c2ccccn2)SC(=S)N1c1cccc(O)c1,.,29,.,54*,57*,38*,41*,37*,32*
Cc1cc(C)c(C#N)c(N2CCN(Cc3ccccc3)CC2)n1,0,0,2,78*,-13,-8,-16,5,-2
CC1=N/C(=C/c2cccnc2)C(=O)O1,.,2,4,-13,.,.,.,.,.
CC(C)CNC(=O)CN(c1cccc(Cl)c1)S(C)(=O)=O,.,11,1,13,.,.,.,.,.
COc1ccccc1N(CC(=O)NCC1CCCO1)C(=O)CNS(=O)(=O)c1ccccc1 (stereo not given),.,6,.,-6,.,.,.,.,.
